From ChEMBL document CHEMBL4138225, “Development of novel anti-filarial agents using carbamo(dithioperoxo)thioate derivatives” (Eur J Med Chem, 2018)
In brackets after ≈: the same amount, converted by molar mass. Activity calls are given as the source filed them. The rule behind the calls is not given here.

Key:
[1] = tested on: Setaria cervi; test: Antifilarial activity against Setaria cervi microfilariae after 24 hrs by MTT assay; type: functional
Summary of the method: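 Bovine S. cervi microfilariae incubated with compounds (DMSO-dissolved) in RPMI-1640 + 10% FBS, 5% CO2, 24 h. Worms washed in PBS; ~1×10^3 suspended in 0.3 ml MTT 0.25 mg/ml, 37 °C 2 h in dark. Formazan dissolved in DMSO, absorbance at 595 nm. Percent inhibition computed; LC50 fitted; ≥4 repeats, mean ± SE.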

[2] = tested on: Setaria cervi; test: Antifilarial activity against Setaria cervi microfilariae after 3 hrs by trypan blue exclusion assay; type: functional, organism-based
Summary of the method: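 After treatment, the culture was mixed and 100 μL holding parasites moved into fresh medium and put back in the CO2 incubator. Viability read by trypan blue staining, dead worms blue. Viability % = live / total microfilariae.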

[3] = tested on: Setaria cervi; test: Antifilarial activity against Setaria cervi microfilaria forms after 24 hrs by MTT assay; type: functional, organism-based
Summary of the method: (§1)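 S. cervi mf or adults cultured in RPMI-1640 with 10% FBS, 5% CO2, 24 h with compounds dissolved in DMSO. Worms washed in PBS, ~1×10^3 put in 0.25 mg/ml MTT for 2 h at 37 °C in the dark. Formazan dissolved in DMSO, A595. Percent inhibition computed, LC50 fitted; at least four repeats, mean ± SE.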

[4] = tested on: Setaria cervi; test: Antifilarial activity against Setaria cervi microfilariae after 3 hrs
[5] = tested on: Setaria cervi; test: Induction of chromatin condensation in Setaria cervi microfilariae by Hoechst 33342 staining-based […] microscopic analysis; type: functional, organism-based
Summary of the method: (§2)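 Treated mf washed in PBS (pH 7.2), fixed in paraformaldehyde and stained 5 min with 1 mg/mL Hoechst 33342. Mounted on poly-L-lysine slides and imaged by fluorescence microscopy at […].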

[6] = tested on: Setaria cervi; test: Antifilarial activity against Setaria cervi microfilariae assessed as reduction in worm movement measured every 6 hrs up to 24 hrs by microscopy; type: functional, organism-based
Summary of the method: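 About 1×10^5 S. cervi mf per well in RPMI-1640 with 10% FBS at 5% CO2, given a dose series. Motility checked by microscope every 6 h up to 24 h and scored 4 (highly motile) down to 0 (dead). IC50 and MIC calculated from scores; three experiments in triplicate, mean ± SE.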

[7] = tested on: Setaria cervi; test: Antifilarial activity against Setaria cervi adult after 3 hrs by trypan blue exclusion assay; type: functional, organism-based
[8] = tested on: Setaria cervi; test: Antifilarial activity against Setaria cervi oocytes after 24 hrs by MTT assay; type: functional, organism-based
[9] = tested on: Setaria cervi; test: Antifilarial activity against Setaria cervi adult after 24 hrs by MTT assay; type: functional, organism-based; summary of the method: as §1
[10] = tested on: Setaria cervi; test: Induction of apoptosis in Setaria cervi oocytes at 1 to 5 ug/ml by acridine orange/ethidium bromide staining-based fluorescence microscopic analysis; type: functional, organism-based
Summary of the method: (§3)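 Treated mf or oocytes stained with AO and EtBr mixed 1:1 (from […] stocks in 0.1 M PBS). Viewed under fluorescence microscope on glass slides; orange EtBr signal marks lost membrane integrity.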

[11] = tested on: Setaria cervi; test: Induction of apoptosis in Setaria cervi microfilaria assessed as viable cells at 50 ug/ml after 6 hrs by Annexin V-FITC/propidium iodide staining-based flow cytometric analysis (reference value: 97.66%); type: functional
[12] = tested on: WI-38; test: Cytotoxicity against human WI38 cells after 24 hrs by MTT assay; type: cell-based; details: WI-38, 24 h
Summary of the method: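 WI-38 normal human lung fibroblasts, 2.0×10^4 per well, grown 24 h, then treated 24 h at 0–50 µg/mL. MTT 0.5 mg/mL added in phenol red-free RPMI with 5% FBS, 4 h at 37 °C, 5% CO2. Formazan dissolved in DMSO, A570.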

[13] = tested on: Setaria cervi; test: Induction of apoptosis in Setaria cervi oocytes at 1 to 10 ug/ml after 6 hrs by Annexin V-FITC/propidium iodide staining-based fluorescence microscopic analysis; type: functional, organism-based
Summary of the method: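 Oocytes taken from gravid S. cervi females, cultured in RPMI-1640 with FBS and treated at 1 and 10 μg/mL. Washed, suspended in PBS (50 mM, pH 7.2), spun at 7500 rpm for 5 min, stained with Annexin V-FITC/PI. Imaged by inverted fluorescence microscope.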

[14] = tested on: Setaria cervi; test: Induction of apoptosis in Setaria cervi oocytes assessed as early apoptotic cells at 50 ug/ml after 6 hrs by Annexin V-FITC/propidium iodide staining-based flow cytometric analysis (reference value: 8.19%); type: functional
[15] = tested on: Setaria cervi; test: Induction of apoptosis in Setaria cervi adult form assessed as increase in EGL1 protein levels after 24 hrs by Western blot analysis; type: functional, organism-based
Summary of the method: (§4)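 Adult worms treated 24 h at 10, 50 and 100 μg/mL. Protein measured by Lowry; 100 μg run on 12.5% SDS-PAGE and blotted to PVDF. Blocked in 10% skim milk, anti-EGL-1, CED-3 or CED-9 overnight at 4 °C, then alkaline phosphatase secondary for 6 h. BCIP/NBT detection, GAPDH loading control, band densitometry.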

[16] = tested on: Setaria cervi; test: Induction of reactive oxygen species generation in Setaria cervi adult form at 1 to 10 uM by NBT assay; type: functional, organism-based
Summary of the method: (§5)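 Treated mf or adults pelleted at 7500 rpm, washed in PBS (50 mM, pH 7.0), then incubated in 2% NBT for 2 h at 37 °C. Washed in PBS and methanol, formazan dissolved in 2M KOH/DMSO for 10–15 min at room temperature, absorbance read at 620 nm.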

[17] = tested on: Setaria cervi; test: Induction of chromatin condensation in Setaria cervi microfilariae at 5 ug/ml after 3 hrs by Hoechst 33342 staining-based […] microscopic analysis; type: functional, organism-based; summary of the method: as §2
[18] = tested on: Setaria cervi; test: Induction of apoptosis in Setaria cervi microfilaria assessed as late apoptotic cells at 50 ug/ml after 6 hrs by Annexin V-FITC/propidium iodide staining-based flow cytometric analysis (reference value: 0.21%); type: functional
[19] = tested on: Setaria cervi; test: Induction of apoptosis in Setaria cervi microfilaria assessed as early apoptotic cells at 50 ug/ml after 6 hrs by Annexin V-FITC/propidium iodide staining-based flow cytometric analysis (reference value: 2.11%); type: functional
[20] = tested on: Setaria cervi; test: Induction of apoptosis in Setaria cervi adult form assessed as increase in CED3 protein levels after 24 hrs by Western blot analysis; type: functional, organism-based; summary of the method: as §4
[21] = tested on: Setaria cervi; test: Induction of apoptosis in Setaria cervi microfilaria assessed as necrotic cells at 50 ug/ml after 6 hrs by Annexin V-FITC/propidium iodide staining-based flow cytometric analysis (reference value: 0.02%); type: functional
[22] = tested on: Setaria cervi; test: Induction of apoptosis in Setaria cervi oocytes assessed as viable cells at 50 ug/ml after 6 hrs by Annexin V-FITC/propidium iodide staining-based flow cytometric analysis (reference value: 90.03%); type: functional
[23] = tested on: Setaria cervi; test: Induction of reactive oxygen species generation in Setaria cervi microfilariae at 1 to 10 uM by NBT assay; type: functional, organism-based; summary of the method: as §5
[24] = Selectivity ratio of IC50 for human WI38 cells to IC50 for Setaria cervi microfilariae; type: toxicity; details: read-out: Ratio IC50
[25] = tested on: Setaria cervi; test: Induction of apoptosis in Setaria cervi oocytes assessed as late apoptotic cells at 50 ug/ml after 6 hrs by Annexin V-FITC/propidium iodide staining-based flow cytometric analysis (reference value: 0.64%); type: functional
[26] = tested on: Setaria cervi; test: Induction of apoptosis in Setaria cervi adult form assessed as decrease in CED9 protein levels after 24 hrs by Western blot analysis; type: functional, organism-based; summary of the method: as §4
[27] = tested on: Setaria cervi; test: Induction of apoptosis in Setaria cervi oocytes assessed as necrotic cells at 50 ug/ml after 6 hrs by Annexin V-FITC/propidium iodide staining-based flow cytometric analysis (reference value: 1.14%); type: functional
[28] = tested on: Setaria cervi; test: Induction of apoptosis in Setaria cervi microfilariae at 1 to 5 ug/ml by acridine orange/ethidium bromide staining-based fluorescence microscopic analysis; type: functional, organism-based; summary of the method: as §3

SMILES | Activity [1] | LC50 [1] | Activity [2] | Activity [3] | IC50 [4] | IC50 [6] | MIC [6] | Activity [7] | Activity [8] | Activity [9] | further results
S=C(SSc1ncccn1)N1CCOCC1 | Dose-dependent effect | 6.17 µg/mL (≈ 22.6 µM) | Dose-dependent effect | Active | 5.5 µg/mL (≈ 20.1 µM) | 5.5 µg/mL (≈ 20.1 µM) | 0.97 µg/mL (≈ 3.55 µM) | Dose-dependent effect | Active | Dose-dependent effect | Activity [5]: Active
COc1ccc(SSC(=S)N2CCCCC2)cc1 | Dose-dependent effect | 6.94 µg/mL (≈ 23.2 µM) | Dose-dependent effect | Active | 4.61 µg/mL (≈ 15.4 µM) | 4.61 µg/mL (≈ 15.4 µM) | 2.3 µg/mL (≈ 7.68 µM) | Dose-dependent effect | Active | Dose-dependent effect | Activity [5]: Active
S=C(SSc1ccccn1)N1CCCCC1 | – | 97.3 µg/mL (≈ 360 µM) | – | – | – | 24.3 µg/mL (≈ 89.9 µM) | 8.69 µg/mL (≈ 32.1 µM) | – | – | – | –
COc1ccc(SSC(=S)N2CCOCC2)cc1 | – | 80.3 µg/mL (≈ 266 µM) | – | – | – | 20.1 µg/mL (≈ 66.6 µM) | 6.69 µg/mL (≈ 22.2 µM) | – | – | – | –
Cc1ccc(SSC(=S)N2CCCCC2)cc1 | Dose-dependent effect | 3.89 µg/mL (≈ 13.7 µM) | Dose-dependent effect | Active | 0.708 µg/mL (≈ 2.5 µM) | 0.708 µg/mL (≈ 2.5 µM) | 0.358 µg/mL (≈ 1.26 µM) | Dose-dependent effect | Active | Dose-dependent effect | Activity [10]: Dose-dependent effect; Activity [11]: 68.55%; IC50 [12]: 19.8 µg/mL (≈ 70 µM); Activity [13]: Dose-dependent effect; Activity [14]: 13.3%; Activity [15]: Dose-dependent effect; Activity [16]: Active; Activity [17]: Active; Activity [18]: 15.82%; Activity [19]: 15.6%; Activity [20]: Dose-dependent effect; Activity [21]: 0.01%; Activity [22]: 70.84%; Activity [23]: Active; selectivity ratio [24]: 25; Activity [25]: 11.3%; Activity [26]: Dose-dependent effect; Activity [27]: 4.47%; Activity [28]: Dose-dependent effect
S=C(SSc1cccc2ccccc12)N1CCOCC1 | – | 88.9 µg/mL (≈ 277 µM) | – | – | – | 22.2 µg/mL (≈ 69.1 µM) | 7.41 µg/mL (≈ 23 µM) | – | – | – | –
S=C(SSc1cccc2ccccc12)N1CCC(Cc2ccccc2)CC1 | – | 243 µg/mL (≈ 593 µM) | – | – | – | 60.7 µg/mL (≈ 148 µM) | 20.2 µg/mL (≈ 49.4 µM) | – | – | – | –
S=C(SSc1ncccn1)N1CCC(Cc2ccccc2)CC1 | – | 240 µg/mL (≈ 663 µM) | – | – | – | 59.9 µg/mL (≈ 166 µM) | 20 µg/mL (≈ 55.2 µM) | – | – | – | –
COc1ccc(SSC(=S)N2CCc3ccccc3C2)cc1 | – | 126 µg/mL (≈ 361 µM) | – | – | – | 31.4 µg/mL (≈ 90.4 µM) | 10.5 µg/mL (≈ 30.1 µM) | – | – | – | –
S=C(SSc1ncccn1)N1CCCCC1 | Dose-dependent effect | 5.1 µg/mL (≈ 18.8 µM) | Dose-dependent effect | Active | 4.75 µg/mL (≈ 17.5 µM) | 4.75 µg/mL (≈ 17.5 µM) | 2.39 µg/mL (≈ 8.81 µM) | Dose-dependent effect | Active | Dose-dependent effect | IC50 [12]: 10.6 µg/mL (≈ 39.1 µM); Activity [23]: Active; Activity [5]: Active; selectivity ratio [24]: 5
S=C(SSc1cccc2ccccc12)N1CCc2ccccc2C1 | – | 131 µg/mL (≈ 356 µM) | – | – | – | 32.7 µg/mL (≈ 89 µM) | 10.9 µg/mL (≈ 29.7 µM) | – | – | – | –
S=C(SSc1ncccn1)N1CCc2ccccc2C1 | – | 124 µg/mL (≈ 389 µM) | – | – | – | 31.1 µg/mL (≈ 97.3 µM) | 10.4 µg/mL (≈ 32.4 µM) | – | – | – | –
